Consider 3 compounds from PMC4864154 (Journal of molecular biology, 2014).

Read-outs that look alike come from different tables or passages of the source.

In one assay the target is WT GluN1/2A (Rattus norvegicus, UniProt P35439+Q00959). As to the kind of experiment: Two-electrode voltage-clamp, steady-state block in Xenopus oocytes, WT receptor. It is filed as cell-based. A general note: In two-electrode clamp one electrode senses voltage and the other passes current.
The target in another assay is GluN1-N616G/2A (Rattus norvegicus, UniProt P35439+Q00959, N616G). The format is cell-based.
For a further assay, the target named is GluN1-I619G/2A (Rattus norvegicus, UniProt P35439+Q00959, I619G). It is filed as cell-based. In a few lines:
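Xenopus oocytes were injected with cRNA for rat GluN1-1a I619G (site-directed mutant, sequence-verified) at 1 ng and WT GluN2A at 10 ng per oocyte. Two-electrode voltage clamp at -60 mV in buffer of 115 mM NaCl, 2 mM KCl, 5 mM HEPES and 1.8 mM BaCl2, pH 7.6. Percent steady-state block of agonist-evoked current by 100 nM test compound or 0.5 mM Mg2+. Mean + SEM from 4–8 oocytes; ANOVA against WT.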

The target in assay [1] is recombinant GluN1/2A receptors (Rattus norvegicus, UniProt P35439+Q00959). The format is cell-based.
Assay [2] has as its target GluN1 S617 Gly-substituted GluN1/2A (Rattus norvegicus, UniProt P35439+Q00959, S617G). The format is cell-based.
Assay [3] deals with GluN1 E621 Gly-substituted GluN1/2A (Rattus norvegicus, UniProt P35439+Q00959, E621G). It is filed as cell-based. As to conditions: 100 nM ArgTX-636, -60 mV. In a few lines: (§1)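 Rat GluN1-1a and GluN2A cDNAs carrying Gly substitutions made by site-directed mutagenesis and sequence-verified. Xenopus oocytes were each injected with cRNA (1 ng GluN1, 10 ng GluN2A). Two-electrode voltage clamp at -60 mV in buffer of 115 mM NaCl, 2 mM KCl, 5 mM HEPES and 1.8 mM BaCl2, pH 7.6. Percent block of agonist-evoked steady-state current by 100 nM test compound. Mean + SEM from 4–8 oocytes; ANOVA against WT.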

In assay [4] the target is GluN2A N614 Gly-substituted GluN1/2A (Rattus norvegicus, UniProt P35439+Q00959, N614G). It is filed as cell-based. Particulars: 100 nM ArgTX-636, -60 mV. In a few lines:
as §1

The target of assay [5] is GluN2A N615 Gly-substituted GluN1/2A (Rattus norvegicus, UniProt P35439+Q00959, N615G). It is filed as cell-based. Particulars: 100 nM ArgTX-636, -60 mV. An outline of the steps:
as §1

The target of assay [6] is GluN2A S616 Gly-substituted GluN1/2A (Rattus norvegicus, UniProt P35439+Q00959, S616G). It is filed as cell-based. As to conditions: 100 nM ArgTX-636, -60 mV. An outline of the steps: as §1
Assay [7] concerns the target GluN2A V617 Gly-substituted GluN1/2A (Rattus norvegicus, UniProt P35439+Q00959, V617G). It is filed as cell-based. As to conditions: 100 nM ArgTX-636, -60 mV. In a few lines:
as §1

Assay [8] concerns GluN1/2A and GluN1/2B over GluN1/2C and GluN1/2D NMDAR subtypes. As to conditions: ref [44]; [48]; cited from earlier work.
Where [9] appears, read: holding potential -80 mV, Glu 100 μM, Gly 50 μM, HEK293.

Chain of GluN1-N616G/2A (Q00959 23-1464, other chains not shown): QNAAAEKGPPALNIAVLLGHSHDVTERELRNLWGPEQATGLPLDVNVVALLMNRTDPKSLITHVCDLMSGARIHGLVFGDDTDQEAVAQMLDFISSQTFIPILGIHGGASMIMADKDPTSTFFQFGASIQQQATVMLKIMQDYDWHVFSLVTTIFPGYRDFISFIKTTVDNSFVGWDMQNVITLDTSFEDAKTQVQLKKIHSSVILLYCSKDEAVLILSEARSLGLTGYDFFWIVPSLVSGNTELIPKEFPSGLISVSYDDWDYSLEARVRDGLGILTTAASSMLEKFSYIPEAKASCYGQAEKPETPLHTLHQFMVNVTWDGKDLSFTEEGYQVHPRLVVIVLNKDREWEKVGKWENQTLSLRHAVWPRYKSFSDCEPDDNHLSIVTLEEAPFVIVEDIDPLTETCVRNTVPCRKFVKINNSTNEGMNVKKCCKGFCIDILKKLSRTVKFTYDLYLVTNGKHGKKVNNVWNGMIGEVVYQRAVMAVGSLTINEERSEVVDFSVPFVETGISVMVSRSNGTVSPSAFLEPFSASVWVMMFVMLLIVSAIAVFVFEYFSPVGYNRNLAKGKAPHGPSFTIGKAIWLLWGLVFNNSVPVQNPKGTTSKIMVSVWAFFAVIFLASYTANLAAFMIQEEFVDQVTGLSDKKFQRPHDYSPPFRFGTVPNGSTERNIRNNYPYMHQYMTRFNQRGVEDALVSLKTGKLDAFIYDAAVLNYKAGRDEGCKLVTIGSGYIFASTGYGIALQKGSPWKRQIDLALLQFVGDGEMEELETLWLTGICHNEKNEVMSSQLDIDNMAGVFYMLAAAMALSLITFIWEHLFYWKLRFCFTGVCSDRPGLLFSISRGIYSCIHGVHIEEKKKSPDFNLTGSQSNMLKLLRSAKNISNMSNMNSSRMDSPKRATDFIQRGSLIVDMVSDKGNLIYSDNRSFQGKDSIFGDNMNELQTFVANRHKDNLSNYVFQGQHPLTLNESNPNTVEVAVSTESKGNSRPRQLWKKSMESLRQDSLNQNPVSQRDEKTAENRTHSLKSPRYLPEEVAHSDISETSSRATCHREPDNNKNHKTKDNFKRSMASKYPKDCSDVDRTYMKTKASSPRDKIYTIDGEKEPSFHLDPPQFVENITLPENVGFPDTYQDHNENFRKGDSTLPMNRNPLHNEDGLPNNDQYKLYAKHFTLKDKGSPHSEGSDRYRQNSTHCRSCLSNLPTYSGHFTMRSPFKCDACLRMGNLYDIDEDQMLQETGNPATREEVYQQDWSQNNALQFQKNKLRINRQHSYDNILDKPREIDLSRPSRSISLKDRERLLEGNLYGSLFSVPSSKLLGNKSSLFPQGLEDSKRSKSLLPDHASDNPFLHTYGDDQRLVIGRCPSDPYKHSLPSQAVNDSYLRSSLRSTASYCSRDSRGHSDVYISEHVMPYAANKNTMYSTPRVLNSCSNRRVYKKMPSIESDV
Chain of recombinant GluN1/2A receptors (Q00959 23-1464, other chains not shown): as above
Chain of GluN1 S617 Gly-substituted GluN1/2A (Q00959 23-1464, other chains not shown): as above

On to `[Mg+2]` [Mg^2+], for which the percent steady-state block on WT GluN1/2A (0.5 mM Mg^2+, WT) amounted to 88%; at GluN1-N616G/2A (0.5 mM Mg^2+, GluN1-N616G/2A), 28%; at GluN1-I619G/2A (0.5 mM Mg^2+, GluN1-I619G/2A), 53%.
`NC(=O)C[C@H](NC(=O)Cc1ccc(O)cc1O)C(=O)NCCCCCNCCCNCCCNC(=O)[C@@H](N)CCCN=C(N)N` [ArgTX-636, argiotoxin-636]: in assay [1] (500 nM ArgTX-636, -60 to -100 mV range), the “decrease in dissociation rate over -60 to -100 mV” value is listed as “less than 2 fold”. The “increase in rate of onset of block per 20-mV negative depolarization” value in assay [1] (500 nM ArgTX-636, membrane potential below -60 mV) was “approximately 5 fold”. Moreover, the “steady-state block of the current” value in assay [1] (500 nM ArgTX-636 for 6 s, 100 μM Glu, -80 mV) amounted to 96 ± 1%. For the same compound, the “fold higher association rate constant compared to memantine” value in assay [1] (ArgTX-636 Kon vs literature memantine Kon) was “approximately 10 fold”. Also, the “association rate constant (Kon) with the open channel” value in assay [1] (setting [9]) was 4.4 ± 0.3 × 10^6 M^-1 s^-1. For the same compound, the “dissociation rate constant (Koff) with the open channel” value in assay [1] (setting [9]) was found to be 0.36 ± 0.09 s⁻¹. For the same compound, the “mechanism of block (trapping)” value in [1] (recovery after wash in absence of agonist, 500 nM ArgTX-636, -80 mV) is recorded as “trapping blocker”. Also, the percent steady-state block on GluN1-N616G/2A (100 nM ArgTX-636, -60 mV, GluN1 N616G) is reported as 78%; in assay [2] (100 nM ArgTX-636, -60 mV, GluN1 S617G) it was “less than 15%”; at GluN1-I619G/2A (100 nM ArgTX-636, -60 mV, GluN1 I619G) it was “less than 15%”; in assay [3], “less than 15%”; in assay [4] it was approximately 100%; in assay [5] it was approximately 100%. For the same compound, the percent steady-state block in [6] and in assay [7] was approximately 100% throughout. In addition, the “selectivity for GluN1/2A and GluN1/2B over GluN1/2C and GluN1/2D” value in [8] was “more than 20 fold”.
`C[C@]12N[C@H](Cc3ccccc31)c1ccccc12` [MK-801, dizocilpine]: the results for the percent steady-state block (on WT GluN1/2A; at GluN1-N616G/2A; in assay [2]) were 75%, “less than 40%” and “less than 40%”, respectively.
